Experiments:
Prothrombin = Prothrombin (Homo sapiens, UniProt P00734); experiment: Inhibition of human thrombin
Coagulation factor X = Coagulation factor X (Homo sapiens, UniProt P00742); experiment: Inhibition of human factor 10a
Outline: (§1)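 Ki values were measured against the purified human enzymes.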

Trypsin = Trypsin (Homo sapiens, UniProt P07477+P07478+P35030); experiment: Inhibition of human trypsin; format: protein assay; outline: as §1
Plasma = experiment: Anticoagulant potency in human plasma assessed as concentration required to double prothrombin time; format: functional
[1] = (§2) Volume of distribution at steady state in dog at 0.5 mg/kg, iv and 0.2 mg/kg, po; format: ADME, organism-based, Canis lupus familiaris; conditions: in vivo, read-out: Vdss
Outline: (§3)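 Cassette (N-in-1) dosing, with compounds given together at 0.5 mg/kg iv and 0.2 mg/kg po; one animal per route (n = 1). Clearance, steady-state volume of distribution, oral half-life and oral bioavailability (F%) were derived from plasma levels.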

[2] = Clearance in dog at 0.5 mg/kg, iv and 0.2 mg/kg, po; format: ADME, organism-based, Canis lupus familiaris; conditions: in vivo; outline: as §3
[3] = Apparent permeability across Caco-2 cells; format: ADME, cell-based; conditions: human
[4] = Half life in dog at 0.2 mg/kg, po; format: ADME, organism-based, Canis lupus familiaris; design: dose 0.2 mg/kg, route oral; conditions: in vivo; outline: as §3
[5] = Oral bioavailability in dog at 0.2 mg/kg; format: ADME, organism-based, Canis lupus familiaris; conditions: in vivo; outline: as §3
Canis familiaris = experiment: as §2; format: ADME, organism-based, Canis lupus familiaris; conditions: in vivo; outline: as §3

Sequence of Coagulation factor X (P00742 41-179 limits assumed): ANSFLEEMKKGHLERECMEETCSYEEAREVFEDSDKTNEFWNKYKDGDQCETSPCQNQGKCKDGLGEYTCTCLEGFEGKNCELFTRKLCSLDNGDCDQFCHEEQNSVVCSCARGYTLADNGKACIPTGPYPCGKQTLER
Sequence of Coagulation factor X (P00742 235-488 limits assumed): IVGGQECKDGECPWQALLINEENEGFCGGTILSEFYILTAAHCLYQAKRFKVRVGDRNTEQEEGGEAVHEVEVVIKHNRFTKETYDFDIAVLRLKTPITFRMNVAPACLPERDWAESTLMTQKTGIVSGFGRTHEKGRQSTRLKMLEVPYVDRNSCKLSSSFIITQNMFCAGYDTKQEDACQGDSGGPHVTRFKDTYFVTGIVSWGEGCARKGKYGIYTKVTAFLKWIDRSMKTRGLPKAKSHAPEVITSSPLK

Row | SMILES | Ki (Prothrombin) | Ki (Coagulation factor X) | Ki (Trypsin) | further results
1 | CS(=O)(=O)c1ccccc1-c1ccc2c(c1)C(O)CCN2C(=O)c1cc(C(F)(F)F)nn1-c1ccc2onc(N)c2c1 (racemic) | > 6300 nM | 1400 nM | > 4200 nM | –
2 | CC(=O)N(C)Cc1nccn1-c1ccc2c(c1)CCN2C(=O)c1cc(C(N)=O)nn1-c1ccc2onc(N)c2c1 | – | 4.8 nM | – | –
3 | CS(=O)(=O)c1ccccc1-c1ccc2c(c1)CCN2C(=O)c1cc(C(F)(F)F)nn1-c1ccc2onc(N)c2c1 | > 21000 nM | 1.5 nM | > 2500 nM | Activity (Plasma): 26 µM
4 | CN(C)Cc1nccn1-c1ccc2c(c1)CCN2C(=O)c1cc(C(N)=O)nn1-c1ccc2onc(N)c2c1 | – | 2.2 nM | – | –
5 | CN(Cc1nccn1-c1ccc2c(c1)CCN2C(=O)c1cc(C(N)=O)nn1-c1ccc2onc(N)c2c1)S(C)(=O)=O | – | 6.9 nM | – | –
6 | CS(=O)(=O)c1ccccc1-c1ccc2c(c1)CCN2C(=O)c1cc(C(N)=O)nn1-c1ccc2onc(N)c2c1 | > 20000 nM | 0.82 nM | – | Activity (Plasma): 41 µM
7 | Nc1noc2ccc(-n3nc(C(F)(F)F)cc3C(=O)N3CCc4cc(-c5ccccc5CN5CCCC5)ccc43)cc12 | 15000 nM | 4.9 nM | > 40000 nM | Vd [1]: 20 L/kg; clearance [2]: 123 mL/min/kg
8 | NC(=O)c1cc(C(=O)N2CCc3cc(N4CCCCC4=O)ccc32)n(-c2ccc3onc(N)c3c2)n1 | – | 2.4 nM | – | Vd [1]: 0.2 L/kg; clearance [2]: 3.67 mL/min/kg; Papp [3]: 0.1 ×10⁻⁶ cm/s; half-life [4]: 1.6 h; bioavailability [5]: 6%; Activity (Plasma): 3.3 µM
9 | Nc1noc2ccc(-n3nc(C(F)(F)F)cc3C(=O)N3CCc4cc(-c5ccccc5S(N)(=O)=O)ccc43)cc12 | > 21000 nM | 2.7 nM | > 2500 nM | Vd [1]: 2 L/kg; clearance [2]: 10.5 mL/min/kg; half-life [4]: 4 h; bioavailability [5]: 66%; Activity (Plasma): 28 µM
10 | CN(C)Cc1nccn1-c1ccc(NC(=O)c2cc(C(F)(F)F)nn2-c2ccc3onc(N)c3c2)c(F)c1 [RAZAXABAN] | – | – | – | Vdss (Canis familiaris): 3.4 L/kg; clearance [2]: 18.3 mL/min/kg
11 | CS(=O)(=O)c1ccccc1-c1ccc2c(c1)C(=O)CCN2C(=O)c1cc(C(F)(F)F)nn1-c1ccc2onc(N)c2c1 | > 21000 nM | 500 nM | > 4200 nM | –
12 | NC(=O)c1cc(C(=O)N2CCc3cc(N4CCCCCC4=O)ccc32)n(-c2ccc3onc(N)c3c2)n1 | – | 15 nM | – | –
13 | NC(=O)c1cc(C(=O)N2CCc3ccc(N4CCCCCC4=O)cc32)n(-c2ccc3onc(N)c3c2)n1 | – | 1100 nM | – | –
14 | CS(=O)(=O)c1ccccc1-c1ccc2c(c1)OCCN2C(=O)c1cc(C(F)(F)F)nn1-c1ccc2onc(N)c2c1 | > 21000 nM | 71 nM | – | –
15 | CN(C)Cc1ccccc1-c1ccc2c(c1)CCN2C(=O)c1cc(C(N)=O)nn1-c1ccc2onc(N)c2c1 | – | 1 nM | > 20000 nM | Papp [3]: 0.3 ×10⁻⁶ cm/s; Activity (Plasma): 3 µM
16 | CN(C)CC(=O)N(C)c1ccc2c(c1)N(C(=O)c1cc(C(N)=O)nn1-c1ccc3onc(N)c3c1)CC2 | – | 350 nM | – | –
17 | Nc1noc2ccc(-n3nc(C(F)(F)F)cc3C(=O)N3CCCCc4cc(-c5ccccc5S(N)(=O)=O)ccc43)cc12 | > 6300 nM | 3400 nM | > 4200 nM | –
18 | NC(=O)c1cc(C(=O)N2CCc3cc(-n4ccccc4=O)ccc32)n(-c2ccc3onc(N)c3c2)n1 | – | 0.2 nM | – | Papp [3]: 0.1 ×10⁻⁶ cm/s; Activity (Plasma): 1.9 µM
19 | CN(C)CC(=O)N(C)c1ccc2c(c1)CCN2C(=O)c1cc(C(N)=O)nn1-c1ccc2onc(N)c2c1 | – | 6.8 nM | – | –
20 | CS(=O)(=O)c1ccccc1-c1ccc2c(c1)CCCN2C(=O)c1cc(C(F)(F)F)nn1-c1ccc2onc(N)c2c1 | > 6300 nM | 2000 nM | > 4200 nM | –
21 | CS(=O)(=O)c1ccccc1-c1ccc(NC(=O)c2cc(C(F)(F)F)nn2-c2ccc3onc(N)c3c2)c(F)c1 | – | – | > 5200 nM | –
22 | NC(=O)c1cc(C(=O)N2CCc3cc(-c4ccccc4CN4CCCC4)ccc32)n(-c2ccc3onc(N)c3c2)n1 | – | 0.63 nM | – | Vd [1]: 6.2 L/kg; clearance [2]: 59.5 mL/min/kg; Papp [3]: 0.7 ×10⁻⁶ cm/s; Activity (Plasma): 2.1 µM
23 | CS(=O)(=O)c1ccccc1-c1ccc2c(c1)N(C(=O)c1cc(C(N)=O)nn1-c1ccc3onc(N)c3c1)CC2 | – | 1400 nM | – | –
24 | CN(C)Cc1ccccc1-c1ccc2c(c1)CCN2C(=O)c1cc(C(F)(F)F)nn1-c1ccc2onc(N)c2c1 | 19200 nM | 19 nM | – | –
